# Results: ChEMBL document CHEMBL1268917, “Synthesis and biological evaluation of radio-iodinated benzimidazoles as SPECT imaging agents for NR2B subtype of NMDA receptor” (Bioorg Med Chem, 2010)
# Key:
# Stomach = assay: Biodistribution in ddY mouse stomach assessed per gram of tissue at 14.8 kBq, iv after 0.5 mins; type: ADME, organism-based; settings: in vivo
# Summary of the method: (§1)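 Radioiodinated tracer (14.8 kBq) injected via tail vein into male ddY mice (6 weeks, 30–35 g). Organs removed at set times after injection, weighed and gamma-counted; uptake expressed as % injected dose per gram tissue, mean ± SD, n = 5–6.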
# Kidney [1] = assay: Biodistribution in ddY mouse kidney assessed per gram of tissue at 14.8 kBq, iv after 30 mins; type: ADME, organism-based; settings: in vivo, 0.5 h
# Summary of the method: (§2)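 Killed at set times after injection; organs and blood removed, weighed, gamma counted. Data as % injected dose per gram tissue, mean SD, n = 5–6.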
# Spleen [2] = assay: Biodistribution in ddY mouse spleen assessed per gram of tissue at 14.8 kBq, iv after 180 mins; type: ADME, organism-based; settings: in vivo, 3 h; summary of the method: as §1
# Liver [3] = assay: Biodistribution in ddY mouse liver assessed per gram of tissue at 148 kBq, iv after 180 mins in presence of 50 mg/kg, iv of cyclosporin A administered 30 mins before compound challenge (reference value: 16.20 +/- 1.34 %); type: ADME, organism-based; design: dose 50 mg/kg, route intravenous; settings: in vivo, 3 h
# Liver [4] = assay: Biodistribution in ddY mouse liver assessed per gram of tissue at 148 kBq, iv after 180 mins in presence of 200 mg/kg, iv of probenecid administered 30 mins before compound challenge (reference value: 19.13 +/- 2.09 %); settings: in vivo, 3 h
# Pancreas = assay: Biodistribution in ddY mouse pancreas assessed per gram of tissue at 14.8 kBq, iv after 360 mins; type: ADME, organism-based; settings: in vivo, 6 h; summary of the method: as §1
# Intestine [5] = assay: Biodistribution in ddY mouse intestine assessed per gram of tissue at 14.8 kBq, iv after 180 mins; type: ADME, organism-based; settings: in vivo, 3 h; summary of the method: as §2
# Kidney [6] = assay: Biodistribution in ddY mouse kidney assessed per gram of tissue at 148 kBq, iv after 180 mins in presence of 50 mg/kg, iv of cyclosporin A administered 30 mins before compound challenge (reference value: 4.49 +/- 1.34 %); type: ADME, organism-based; design: dose 50 mg/kg, route intravenous; settings: in vivo, 3 h
# Liver [7] = assay: Biodistribution in ddY mouse liver assessed per gram of tissue at 14.8 kBq, iv after 0.5 mins; type: ADME, organism-based; settings: in vivo; summary of the method: as §2
# Intestine [8] = assay: Biodistribution in ddY mouse intestine assessed per gram of tissue at 14.8 kBq, iv after 360 mins; type: ADME, organism-based; settings: in vivo, 6 h; summary of the method: as §2
# Lung = assay: Biodistribution in ddY mouse lung assessed per gram of tissue at 14.8 kBq, iv after 5 mins; type: ADME, organism-based; settings: in vivo; summary of the method: as §1
# Heart [9] = assay: Biodistribution in ddY mouse heart assessed per gram of tissue at 14.8 kBq, iv after 30 mins; type: ADME, organism-based; settings: in vivo, 0.5 h; summary of the method: as §2
# Brain [10] = assay: Biodistribution in ddY mouse brain assessed per gram of tissue at 148 kBq, iv after 180 mins in presence of 200 mg/kg, iv of probenecid administered 30 mins before compound challenge (reference value: 0.44 +/- 0.06 %); settings: in vivo, 3 h
# Blood [11] = assay: Biodistribution in ddY mouse blood assessed per gram of tissue at 14.8 kBq, iv after 360 mins; type: ADME, organism-based; settings: in vivo, 6 h; summary of the method: as §2
# Spleen [12] = assay: Biodistribution in ddY mouse spleen assessed per gram of tissue at 14.8 kBq, iv after 60 mins; type: ADME, organism-based; settings: in vivo, 1 h; summary of the method: as §1
# Heart [13] = assay: Biodistribution in ddY mouse heart assessed per gram of tissue at 14.8 kBq, iv after 180 mins; type: ADME, organism-based; settings: in vivo, 3 h; summary of the method: as §2
# Brain [14] = assay: Biodistribution in ddY mouse brain assessed per gram of tissue at 14.8 kBq, iv after 5 mins; type: ADME, organism-based; settings: in vivo; summary of the method: as §2
# Liver [15] = assay: Biodistribution in ddY mouse liver assessed per gram of tissue at 14.8 kBq, iv after 5 mins; type: ADME, organism-based; settings: in vivo; summary of the method: as §2
# Heart [16] = assay: Biodistribution in ddY mouse heart assessed per gram of tissue at 14.8 kBq, iv after 5 mins; type: ADME, organism-based; settings: in vivo; summary of the method: as §2
# Kidney [17] = assay: Biodistribution in ddY mouse kidney assessed per gram of tissue at 14.8 kBq, iv after 5 mins; type: ADME, organism-based; settings: in vivo; summary of the method: as §2
# Liver [18] = assay: Biodistribution in ddY mouse liver assessed per gram of tissue at 14.8 kBq, iv after 60 mins; type: ADME, organism-based; settings: in vivo, 1 h; summary of the method: as §1
# Brain [19] = assay: Biodistribution in ddY mouse brain assessed per gram of tissue at 14.8 kBq, iv after 30 mins; type: ADME, organism-based; settings: in vivo, 0.5 h; summary of the method: as §2
# Blood [20] = assay: Biodistribution in ddY mouse blood assessed per gram of tissue at 14.8 kBq, iv after 60 mins; type: ADME, organism-based; settings: in vivo, 1 h; summary of the method: as §2
structure (smiles),measurement,setting,value
Oc1ccc2nc(CN3CCC(Cc4ccc([125I])cc4)CC3)[nH]c2c1,Drug uptake,Stomach,0.72 % ID/g
same,Drug uptake,Kidney [1],11.2 % ID/g
same,Drug uptake,Spleen [2],4.25 % ID/g
same,Drug uptake,Liver [3],15.2 % ID/g
same,Drug uptake,Liver [4],20 % ID/g
same,Drug uptake,Pancreas,8.76 % ID/g
same,Drug uptake,Intestine [5],4.55 % ID/g
same,Drug uptake,Kidney [6],4.8 % ID/g
same,Drug uptake,Liver [7],14.68 % ID/g
same,Drug uptake,Intestine [8],5.89 % ID/g
same,Drug uptake,Lung,14.48 % ID/g
same,Drug uptake,Heart [9],2.31 % ID/g
same,Drug uptake,Brain [10],0.57 % ID/g
same,Drug uptake,Blood [11],0.28 % ID/g
same,Drug uptake,Spleen [12],4.65 % ID/g
same,Drug uptake,Heart [13],1.58 % ID/g
same,Drug uptake,Brain [14],0.42 % ID/g
same,Drug uptake,Liver [15],25.03 % ID/g
same,Drug uptake,Heart [16],5.39 % ID/g
same,Drug uptake,Kidney [17],12.2 % ID/g
same,Drug uptake,Liver [18],30.5 % ID/g
same,Drug uptake,Brain [19],0.44 % ID/g
same,Drug uptake,Blood [20],0.75 % ID/g
